Tests used:
[1] = In vitro affinity against Dopamine receptor D4; set-up: species or system Bos taurus
[2] = biological target: T1, 5-hydroxytryptamine receptor 2B (Rattus norvegicus, UniProt P30994); assay: Compound was evaluated for antagonism against serotonin (5-hydroxytryptamine 2B receptor ) receptor; assay type: functional; conditions: read-out: pA2 (converted)
Method in brief: (§1)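 Rat stomach fundus strips in modified Krebs solution, 37 °C, carbogen-aerated organ baths; serotonin cumulative concentration-response curves (0.01 nM-10 µM), runs alternating with and without antagonist, 60 min rest between. Antagonism expressed as pA2 (-log antagonist concentration maintaining response when agonist doubled); 3-4 replicate experiments.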

[3] = biological target: T2, 5-hydroxytryptamine receptor 2A (Rattus norvegicus, UniProt P14842); assay: In vitro affinity against serotonin 5-hydroxytryptamine 2A receptor
T2 sequence (P14842 whole entry): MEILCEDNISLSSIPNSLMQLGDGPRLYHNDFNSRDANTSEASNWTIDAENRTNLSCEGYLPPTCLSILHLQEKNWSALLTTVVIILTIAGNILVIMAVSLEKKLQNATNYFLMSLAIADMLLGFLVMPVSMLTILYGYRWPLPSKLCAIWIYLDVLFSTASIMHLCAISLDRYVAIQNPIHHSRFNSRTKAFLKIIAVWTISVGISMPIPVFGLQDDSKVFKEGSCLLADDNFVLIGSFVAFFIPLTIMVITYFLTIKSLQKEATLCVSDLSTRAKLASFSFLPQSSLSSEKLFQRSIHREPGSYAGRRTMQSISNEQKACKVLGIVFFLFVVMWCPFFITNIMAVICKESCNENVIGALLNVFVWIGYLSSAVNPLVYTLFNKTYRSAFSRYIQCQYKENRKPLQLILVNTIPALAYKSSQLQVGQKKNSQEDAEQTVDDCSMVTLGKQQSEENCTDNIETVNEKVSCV

[4] = biological target: T3, 5-hydroxytryptamine receptor 2C (Homo sapiens) (UniProt P28335); conditions: Bos taurus; 10e-6 M
T3 sequence (whole entry): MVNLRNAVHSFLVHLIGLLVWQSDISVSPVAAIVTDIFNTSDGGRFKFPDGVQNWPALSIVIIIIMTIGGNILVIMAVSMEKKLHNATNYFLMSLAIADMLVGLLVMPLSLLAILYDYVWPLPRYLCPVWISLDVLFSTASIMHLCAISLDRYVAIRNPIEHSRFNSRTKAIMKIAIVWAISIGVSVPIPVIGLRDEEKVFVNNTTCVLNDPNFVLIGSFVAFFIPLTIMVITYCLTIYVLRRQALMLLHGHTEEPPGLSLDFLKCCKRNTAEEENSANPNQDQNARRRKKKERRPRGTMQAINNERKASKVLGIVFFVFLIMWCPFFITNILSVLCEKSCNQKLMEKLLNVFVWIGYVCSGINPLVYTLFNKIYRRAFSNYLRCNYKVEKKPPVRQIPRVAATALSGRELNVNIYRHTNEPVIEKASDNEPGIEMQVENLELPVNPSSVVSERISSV

[5] = test system: Mus musculus; assay: Antipsychotic activity was determined in mice or rat within 20-30 min of administration
[6] = biological target: D(1A) dopamine receptor (Rattus norvegicus, UniProt P18901); assay: In vitro affinity against Dopamine receptor D1
D(1A) dopamine receptor, sequence (P18901 whole entry): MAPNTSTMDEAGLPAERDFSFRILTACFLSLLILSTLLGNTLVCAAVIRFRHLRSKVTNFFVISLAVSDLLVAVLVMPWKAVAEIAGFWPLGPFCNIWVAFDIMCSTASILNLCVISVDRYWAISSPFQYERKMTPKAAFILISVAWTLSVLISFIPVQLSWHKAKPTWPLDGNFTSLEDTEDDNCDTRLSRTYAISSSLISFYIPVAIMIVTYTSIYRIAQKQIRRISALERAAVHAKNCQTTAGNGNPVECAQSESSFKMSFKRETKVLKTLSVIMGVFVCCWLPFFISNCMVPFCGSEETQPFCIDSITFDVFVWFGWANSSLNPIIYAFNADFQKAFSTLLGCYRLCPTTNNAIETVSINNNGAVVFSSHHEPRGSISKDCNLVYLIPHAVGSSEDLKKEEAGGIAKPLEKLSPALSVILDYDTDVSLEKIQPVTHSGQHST

[7] = test system: Mus musculus; assay: Effective dose administered in apomorphine induced climbing test in mice (in vivo); assay type: functional
[8] = test system: Mus musculus; assay: Effective dose administered in catalepsy test in mice (in vivo); assay type: functional
Method in brief: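 Mice (n = 6-12) tested 30 min after dosing: forepaws on one horizontal wire, hindpaws on another 6 cm away and 2 cm lower. Posture held over 30 s counted as catalepsy; ED50 by Litchfield-Wilcoxon method.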

[9] = biological target: T3, 5-hydroxytryptamine receptor 2C (Homo sapiens); conditions: Bos taurus; 10e-6 M; remark: listed apart in the source
[10] = test system: Mus musculus; assay: Effective dose administered in apomorphine induced climbing test in mice (in vivo); Value ranges from 0.8-1.44; assay type: functional
[11] = biological target: T1, 5-hydroxytryptamine receptor 2B; assay: Compound was evaluated for antagonism against serotonin (5-hydroxytryptamine 2B) receptor; assay type: functional; conditions: read-out: pA2 (converted); method in brief: as §1
[12] = biological target: T2, 5-hydroxytryptamine receptor 2A; assay: In vitro affinity against serotonin ( 5-hydroxytryptamine 2A receptor ) receptor
Method in brief: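 Rat frontal cortex membranes (male Sprague-Dawley), preincubated 37 °C 15 min to remove endogenous 5-HT, in Tris-HCl pH 8.07 with 4 mM CaCl2 and 0.1% ascorbic acid. [3H]ketanserin competition in triplicate, 1 µM methysergide masking as required, 30 min at 37 °C; filtration on PEI-soaked GF/C, scintillation counting; two replicate experiments.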

T1 sequence (P30994 whole entry): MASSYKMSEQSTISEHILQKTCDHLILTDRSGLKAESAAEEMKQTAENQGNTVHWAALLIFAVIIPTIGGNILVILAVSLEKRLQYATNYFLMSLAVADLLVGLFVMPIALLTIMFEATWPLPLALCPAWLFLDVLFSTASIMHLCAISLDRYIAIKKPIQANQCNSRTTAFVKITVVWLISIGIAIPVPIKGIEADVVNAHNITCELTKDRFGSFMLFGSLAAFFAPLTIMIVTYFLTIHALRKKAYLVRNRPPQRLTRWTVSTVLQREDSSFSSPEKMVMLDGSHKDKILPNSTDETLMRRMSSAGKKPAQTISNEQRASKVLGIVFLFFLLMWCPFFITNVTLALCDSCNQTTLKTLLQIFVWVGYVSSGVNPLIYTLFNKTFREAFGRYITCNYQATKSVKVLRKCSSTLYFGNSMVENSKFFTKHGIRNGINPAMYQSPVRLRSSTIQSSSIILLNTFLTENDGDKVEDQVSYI

Row | SMILES | Log Ki [1] | Kb [2] | Ki [3] | further results
1 | O=C(CCCN1CCC(O)(c2ccc(Cl)cc2)CC1)c1ccc(F)cc1 [HALOPERIDOL] | -8.2 | – | – | –
2 | CN1CCN(C2=Nc3cc(Cl)ccc3Nc3ccccc32)CC1 [CLOZAPINE] | -7.42 | – | – | –
3 | O=C1CC(CN2CCN(c3ccccn3)CC2)Cc2occc21 (stereo not given) | – | 3470 nM | 8320 nM | –
4 | O=C(CCCN1CCN(CC2CC(=O)c3ccoc3C2)CC1)c1ccc(F)cc1 (stereo not given) | – | 437 nM | 955 nM | Inhibition [4]: 3.7%
5 | O=C1CC(CN2CCC(c3noc4cc(F)ccc34)CC2)Cc2occc21 (stereo not given) | -7.68 | 245 nM | 10.7 nM | ED50 [5]: 0.48 mg/kg; Ki [6]: 28.8 nM; ED50 [7]: 0.34 mg/kg; ED50 [8]: 3.84 mg/kg
6 | O=C(CCCCN1CCN(CC2CC(=O)c3ccoc3C2)CC1)c1ccc(F)cc1 (stereo not given) | – | 589 nM | 1260 nM | Inhibition [9]: 44.3%
7 | COc1ccccc1N1CCN(CC2CC(=O)c3ccoc3C2)CC1 (stereo not given) | – | 646 nM | 2290 nM | –
8 | O=C1CC(CN2CCC(C(=O)c3ccc(F)cc3)CC2)Cc2occc21 (stereo not given) | -7.04 | – | – | ED50 [10]: 0.95 mg/kg; ED50 [5]: 1.21 mg/kg; Kb [11]: 195 nM; Ki [6]: 195 nM; ED50 [8]: 3.44 mg/kg; Ki [12]: 51.3 nM
9 | O=C1CC(CN2CCN(c3ccccc3)CC2)Cc2occc21 (stereo not given) | – | > 100000 nM | – | Ki [12]: 21.9 nM
10 | O=C1CC(CN2CCN(c3ncccn3)CC2)Cc2occc21 (stereo not given) | – | 1820 nM | > 100000 nM | –

Source: ChEMBL document CHEMBL1133541, “Conformationally constrained butyrophenones with affinity for dopamine (D(1), D(2), D(4)) and serotonin (5-HT(2A), 5-HT(2B), 5-HT(2C)) receptors: synthesis of aminomethylbenzo[b]furanones and their evaluation as antipsychotics” (J Med Chem, 2000)
